Measurements: ChEMBL document CHEMBL1130381, “Synthesis and evaluation of trimetoquinol derivatives: novel thromboxane A2/prostaglandin H2 antagonists with diminished beta-adrenergic agonist activity” (J Med Chem, 1997)

What was measured:
[1] = species on record: Homo sapiens; assay: Inhibitory activity against U-46,619-induced (1 uM) human platelet activation (aggregation); assay type: functional
How it was run: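 Human platelet-rich plasma from volunteers free of medication for at least 10 days, with aspirin (1 mM) to block endogenous prostaglandins. Drug and aspirin preincubated 1 min, then U46619 (0.3–1 μM, minimum concentration giving maximal aggregation) added. Turbidometric aggregation monitored for 4 min. IC50 read graphically from percent response versus log concentration plots, reported as pIC50.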

[2] = species on record: Homo sapiens; assay: Potency ratio of human platelet aggregation; assay type: functional
[3] = molecular target: Beta-2 adrenergic receptor (Cavia porcellus) (UniProt Q8K4Z4)
[4] = species on record: Homo sapiens; assay: Inhibitory activity against U-46,619-induced (1 uM) human platelet activation (Serotonin secretion); assay type: functional
How it was run: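 Aspirin (1 mM) plus drug for 1 min, then U46619 (0.3–1 μM). Supernatant counted by liquid scintillation. Percent secretion = (sample − unstimulated background cpm)/(total − background cpm) × 100. IC50 taken graphically from log concentration–response plots, given as pIC50.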

[5] = molecular target: T1, Thromboxane A2 receptor (Homo sapiens, UniProt P21731); assay: Inhibitory concentration against radioligand [3H]SQ-29,548 (5 nM) binding to TP receptors in human platelets
T1 sequence (P21731 whole entry): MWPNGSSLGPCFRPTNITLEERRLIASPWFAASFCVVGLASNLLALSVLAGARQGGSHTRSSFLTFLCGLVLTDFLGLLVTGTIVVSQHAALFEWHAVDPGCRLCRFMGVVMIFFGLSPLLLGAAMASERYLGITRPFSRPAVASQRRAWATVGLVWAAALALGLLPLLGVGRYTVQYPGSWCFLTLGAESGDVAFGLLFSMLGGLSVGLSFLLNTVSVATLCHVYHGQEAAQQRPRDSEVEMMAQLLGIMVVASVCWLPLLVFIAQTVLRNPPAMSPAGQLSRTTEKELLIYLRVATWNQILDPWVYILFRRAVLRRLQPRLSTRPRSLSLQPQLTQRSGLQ

[6] = molecular target: Beta-1 adrenergic receptor (Cavia porcellus) (UniProt B0FL73); conditions: Cardiac atrium
Beta-1 adrenergic receptor (Cavia porcellus), sequence (B0FL73 1-467): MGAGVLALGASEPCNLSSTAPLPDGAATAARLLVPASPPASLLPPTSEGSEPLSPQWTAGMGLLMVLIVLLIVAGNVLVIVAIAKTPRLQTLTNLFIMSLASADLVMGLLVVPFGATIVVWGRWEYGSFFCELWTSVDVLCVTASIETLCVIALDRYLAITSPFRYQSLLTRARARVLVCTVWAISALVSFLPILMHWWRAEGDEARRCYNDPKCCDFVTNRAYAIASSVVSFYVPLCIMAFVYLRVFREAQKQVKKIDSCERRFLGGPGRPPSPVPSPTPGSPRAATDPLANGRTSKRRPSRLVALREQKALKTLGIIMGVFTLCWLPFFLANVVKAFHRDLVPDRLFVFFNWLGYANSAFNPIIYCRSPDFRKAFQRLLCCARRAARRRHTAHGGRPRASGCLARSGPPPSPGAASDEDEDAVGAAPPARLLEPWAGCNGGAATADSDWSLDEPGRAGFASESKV

Beta-2 adrenergic receptor (Cavia porcellus), sequence (Q8K4Z4 whole entry, looked up): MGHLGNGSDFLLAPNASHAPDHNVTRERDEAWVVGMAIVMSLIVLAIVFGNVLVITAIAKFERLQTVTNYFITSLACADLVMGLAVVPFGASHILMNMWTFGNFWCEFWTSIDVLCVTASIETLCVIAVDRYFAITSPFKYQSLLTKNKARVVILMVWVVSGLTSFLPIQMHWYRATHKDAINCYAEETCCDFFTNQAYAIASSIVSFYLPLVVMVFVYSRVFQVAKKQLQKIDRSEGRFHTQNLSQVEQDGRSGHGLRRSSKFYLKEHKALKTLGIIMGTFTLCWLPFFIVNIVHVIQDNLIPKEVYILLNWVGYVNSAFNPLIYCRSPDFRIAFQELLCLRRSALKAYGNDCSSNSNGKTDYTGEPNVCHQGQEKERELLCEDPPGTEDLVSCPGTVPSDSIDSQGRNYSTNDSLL

| IC50 [1] [µM] | pD2 [3] | IC50 [4] [µM] | IC50 [5] [µM] | Ki [5] [µM] | pD2 [6] | SMILES | Potency ratio [2] |
| --- | --- | --- | --- | --- | --- | --- | --- |
| 200 | 3.95 | 204 | – | – | – | COc1cc(NC2=NCCc3cc(O)c(O)cc32)cc(OC)c1OC | 0.00575 |
| – | – | – | 275 | 120 | – | COc1cc(N=C2NCCc3cc(O)c(O)cc32)cc(OC)c1OC | – |
| – | – | – | – | – | – | COc1cc(CC2c3cc(O)c(O)cc3CCN2Cc2ccccc2)cc(OC)c1OC (configuration not stated) | 0.0331 |
| – | – | – | – | – | – | COc1cc(CC2NCCc3cc(O)c(O)cc32)cc(I)c1OC (configuration not stated) | 1.12 |
| 44.7 | 7.49 | 60.3 | 25.1 | 9.55 | 7.26 | O=[N+]([O-])c1ccc(CC2NCCc3cc(O)c(O)cc32)cc1 (configuration not stated) | – |
| 38 | 4.64 | 34.7 | 41.7 | 16.2 | 4.62 | COc1cc(CC2c3cc(O)c(O)cc3CCN2CCc2ccccc2)cc(OC)c1OC (configuration not stated) | 0.0302 |
| 1.26 | 6.55 | 1.12 | 0.871 | 0.339 | 5.91 | O=[N+]([O-])c1cc(CC2NCCc3cc(O)c(O)cc32)ccc1O (configuration not stated) | – |
| 1.15 | 7.26 | 1.32 | – | – | 7.36 | COc1cc(C[C@@H]2NCCc3cc(O)c(O)cc32)cc(OC)c1OC [TRETOQUINOL] | – |
| 129 | 6.75 | 145 | 89.1 | 34.7 | 6.21 | Nc1ccc(CC2NCCc3cc(O)c(O)cc32)cc1 (configuration not stated) | – |
